≈ marks a conversion by molar mass, not a printed value. Calls of active or inactive are those of the source. The rule behind the calls is not given here.

For series [1], the system named is Mycobacterium tuberculosis. Description: Antimycobacterial activity against Mycobacterium tuberculosis mc'2-7000x assessed as inhibition of mycobacterial growth at 500 ug/ml. Format: functional, organism-based.
Series [2] deals with Mycobacterium tuberculosis. Description: Antimycobacterial activity against Mycobacterium tuberculosis H37Rv ATTC 27294 assessed as inhibition of mycobacterial growth incubated for 7 days. Format: functional. In short, it runs like this:
(§1)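 MIC by HT-SPOTi on Middlebrook 7H10 agar with 0.05% (v/v) glycerol and 10% (v/v) OADC in 96-well format. Compounds dissolved at 50 mg/mL (stock), two-fold serial dilutions, final 500-0.5 µg/mL. Each well spotted with 2 µL early-to-midlog culture (2x10^3 CFU), incubated at 37 °C until distinct spots in control wells. DMSO-only and isoniazid controls; triplicate.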

Series [3] deals with Mycobacterium tuberculosis. Description: Antimycobacterial activity against Mycobacterium tuberculosis mc'2-7000x assessed as inhibition of mycobacterial growth. Format: functional.
In series [4] the test system is Mycolicibacterium aurum. Put plainly: Inhibition of multidrug resistance efflux pump in Mycobacterium aurum ATCC 23366 assessed as inhibition of ethidium bromide efflux by measuring relative fluorescence units for ethidium bromide accumulation at 1/4 times MIC incubated for 60 mins by fluorimetric assay. In short, it runs like this: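 Whole-cell efflux assay: early-log cells (OD600 ~0.8) adjusted to OD600 0.4, washed into PBS; 4-6x10^7 bacteria/mL with 0.4% glucose, 0.5 mg/L ethidium bromide substrate and compound at 1/4x MIC. Fluorescence ex 544/em 590 nm at 37 °C every minute for 60 min; accumulation scored 0-4 by relative fluorescence bands. Verapamil positive, PBS negative control.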

In series [5] the test system is Mycolicibacterium smegmatis. Put plainly: Antimycobacterial activity against Mycobacterium smegmatis str. MC2 155 ATCC 700084 assessed as inhibition of mycobacterial growth incubated for 24 hrs by MABA method. As to conditions: MC2 155 ATCC 700084, 24 h. The series is classed as functional.
Series [6] deals with Mycolicibacterium aurum. Description: Antimycobacterial activity against Mycobacterium aurum ATCC 23366 assessed as inhibition of mycobacterial growth at 500 ug/ml incubated for 4 days. The series is classed as functional, organism-based. In short, it runs like this: (§2)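 HT-SPOTi agar dilution: two-fold serial dilutions of compound were mixed into Middlebrook 7H10 agar with 0.05% glycerol and 10% OADC, giving a final range of 500–0.5 µg/mL. Each well was spotted with 2x10^3 CFU of early-to-mid-log culture. Plates were incubated at 35 or 37 °C until spots appeared in control wells. Controls were DMSO-only and isoniazid. The MIC was read, in triplicate.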

Series [7] in a line: Cytotoxic activity against mouse RAW264.7 cells assessed as reduction in cell viability incubated for 48 hrs by […] based assay. Summed up: (§3)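 RAW264.7 or THP-1 cells were grown in RPMI-1640 with 10% FBS and seeded at 10^5 cells/mL. Compound was two-fold serially diluted from a 50 mg/mL stock, with a solvent-control row. Plates were held 48 h at 37 °C in 5% CO2. Wells were washed twice with PBS, with centrifugation between washes for THP-1, then given fresh RPMI plus 0.01% […]. After overnight incubation, fluorescence was read at 560/590 nm and GIC50 derived.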

Series [8] in a line: Cytotoxic activity against human THP1 cells assessed as reduction in cell viability incubated for 48 hrs by […] based assay. As to conditions: for GI50 at 48 h: THP1 cells; for GI50: thp-1, 48 h. Also noted: species or system THP-1. Summed up:
as §3

Series [9] is described as follows: Selectivity index, ratio of GIC50 for cytotoxicity against human THP1 cells to MIC for Mycobacterium tuberculosis H37Rv ATTC 27294. The series is classed as toxicity, cell-based, THP-1. The conditions noted are these: read-out: Selectivity Index. In short, it runs like this:
(§4)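 SI = GIC50 / H37Rv MIC (agar spot assay). GIC50 from cells in RPMI-1640 + 10% FBS, 37 °C, 5% CO2; 10^5 cells/mL added to two-fold compound dilutions from 50 mg/mL stock, solvent control row. 48 h exposure, washes (THP-1 centrifuged), fresh medium plus 0.01% […], overnight; fluorescence ex 560/em 590 nm.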

Series [10] concerns Mycolicibacterium aurum. Description: Antimycobacterial activity against Mycobacterium aurum ATCC 23366 assessed as inhibition of mycobacterial growth incubated for 4 days. Format: functional. Summed up:
as §2

For series [11], the system named is Mycobacterium tuberculosis. Put plainly: Antimicrobial activity against Mycobacterium tuberculosis. Format: functional.
Series [12] is described as follows: Selectivity index, ratio of GIC50 for cytotoxicity against mouse RAW264.7 cells to MIC for Mycobacterium tuberculosis H37Rv ATTC 27294. As to conditions: read-out: Selectivity Index. The series is classed as toxicity, cell-based. Summed up:
as §4

In series [13] the test system is Mycobacterium tuberculosis. Description: Antimycobacterial activity against Mycobacterium tuberculosis H37Rv ATTC 27294 assessed as inhibition of mycobacterial growth at 500 ug/ml incubated for 7 days. The series is classed as functional, organism-based. Summed up:
as §1

For the molecule `Cc1cc(/C=N\OCc2ccccc2)c(C)n1-c1ccc(F)cc1`, the “growth inhibition (GI)” value in series [1] is “inactive”. Further, the MIC in series [2] (H37Rv ATTC 27294, 168 h) was 25 µg/mL (≈ 77.5 µM). The MIC entry in series [3] is “inactive”.

For `Cc1cc(/C=N\OCc2ccccc2)c(C)n1-c1ccc(Cl)cc1`, the Activity with Mycolicibacterium aurum [4] amounted to 1 RFU. In addition, the MIC in series [5] was greater than 64 µg/mL; in [2] (H37Rv ATTC 27294, 168 h) it was greater than 125 µg/mL; in [3], greater than 64 µg/mL. Moreover, in the series with Mycolicibacterium aurum [6], the “growth inhibition (GI)” value was “inactive”. Further, the GI50 at 48 h in series [7] is 128 µg/mL (≈ 378 µM); in [8], 500 µg/mL (≈ 1480 µM). The selectivity ratio in series [9] was less than 4. In addition, in the series with Mycolicibacterium aurum [10], the MIC entry is “inactive”.

Consider `CC(C)=CCC/C(C)=C/CNCCNC1C2CC3CC(C2)CC1C3` (configuration not stated) [SQ109], for which, in the series with Mycolicibacterium aurum [4], the Activity worked out at 2 RFU. The MIC amounted to 0.5 µM (≈ 0.165 µg/mL) in series [11]; 4 µg/mL (≈ 12.1 µM) in series [5]; 0.51 µg/mL (≈ 1.54 µM) in series [2] (H37Rv ATTC 27294, 168 h); 7.8 µg/mL (≈ 23.6 µM) in the series with Mycolicibacterium aurum [10] (ATCC 23366, 96 h); 2 µg/mL (≈ 6.05 µM) in series [3]. Also, the GI50 result in series [8] is given as “Not Active”.

For `Cc1cc(CNC2C3CC4CC(C3)CC2C4)c(C)n1-c1ccc(Cl)cc1` (configuration not stated), the Activity in the series on Mycolicibacterium aurum [4] is 1 RFU. Also, the MIC in [5] was found to be 16 µg/mL (≈ 43.4 µM); in series [2] (H37Rv ATTC 27294, 168 h) it was 1.9 µg/mL (≈ 5.15 µM); in the series with Mycolicibacterium aurum [10] (ATCC 23366, 96 h), 62 µg/mL (≈ 168 µM); in [3], 1 µg/mL (≈ 2.71 µM). The 50% growth inhibitory concentration (GI50) at 48 h in [7] was determined as 19 µg/mL (≈ 51.5 µM); in series [8], 15 µg/mL (≈ 40.7 µM). The selectivity ratio amounted to 7.8 in series [9] and 10 in [12].

Regarding `Cc1cc(CN2CCN(c3ccccc3)CC2)c(C)n1-c1ccc(Cl)cc1`, the Activity in the series on Mycolicibacterium aurum [4] turned out to be 1 RFU. Also, the MIC in [5] was 32 µg/mL (≈ 84.2 µM); in series [2] (H37Rv ATTC 27294, 168 h) it was 7.8 µg/mL (≈ 20.5 µM); in the series with Mycolicibacterium aurum [10] (ATCC 23366, 96 h), 31 µg/mL (≈ 81.6 µM); in series [3], 32 µg/mL (≈ 84.2 µM). Further, the values for the GI50 at 48 h in series [7] and in [8] were 33 µg/mL (≈ 86.9 µM) and 25 µg/mL (≈ 65.8 µM), respectively. In addition, the selectivity ratio is 3.2 in [9] and 4.2 in series [12].

`Cc1cc(CNOCc2ccccc2)c(C)n1-c1ccc(Cl)cc1`: in the series on Mycolicibacterium aurum [4], the Activity worked out at 2 RFU. Moreover, the MIC in [5] and in [3] was greater than 64 µg/mL throughout. Moreover, the “growth inhibition (GI)” value (with Mycolicibacterium aurum [6]; in [13]) was “inactive” throughout. In addition, the results for the GI50 at 48 h in series [7] and in series [8] were 133 µg/mL (≈ 390 µM) and 67 µg/mL (≈ 197 µM), respectively. The MIC result (in [2]; with Mycolicibacterium aurum [10]) was “inactive” each time.

With `Cc1c(CN2CCN(C3C4CC5CC(C4)CC3C5)CC2)cc(-c2ccc(Cl)cc2)n1-c1ccc(Cl)cc1` (configuration not stated), the Activity with Mycolicibacterium aurum [4] came out at 0 RFU. The minimum inhibitory concentration (MIC) in series [5] was greater than 64 µg/mL; in [2] (H37Rv ATTC 27294, 168 h), 62 µg/mL (≈ 116 µM); in [3], greater than 64 µg/mL. Besides, the GI50 at 48 h in series [7] was found to be 95 µg/mL (≈ 178 µM); in series [8] it was 500 µg/mL (≈ 935 µM). The selectivity ratio was 8.1 in [9] and 1.5 in series [12]. In addition, the MIC result in the series with Mycolicibacterium aurum [10] is “inactive”.

Turning to `Cc1c(CN2CCN(c3ccccc3)CC2)cc(-c2ccc(Cl)cc2)n1-c1ccc(Cl)cc1`, the Activity in the series on Mycolicibacterium aurum [4] came out at 2 RFU. Moreover, the MIC is greater than 64 µg/mL in series [5]; 1.9 µg/mL (≈ 3.99 µM) in [2] (H37Rv ATTC 27294, 168 h); 1 µg/mL (≈ 2.1 µM) in [3]. The values for the 50% growth inhibitory concentration (GI50) at 48 h in series [7] and in [8] were 175 µg/mL (≈ 367 µM) and 294 µg/mL (≈ 617 µM), respectively. In addition, the selectivity ratio came out at 155 in series [9] and 92 in series [12]. Also, the MIC result in the series on Mycolicibacterium aurum [10] is “inactive”.

`Cc1cc(CNCc2ccc(Cl)cc2)c(C)n1-c1ccc(Cl)cc1`: the Activity with Mycolicibacterium aurum [4] amounted to 2 RFU. Further, the MIC amounted to 4 µg/mL (≈ 11.1 µM) in series [5]; 16 µg/mL (≈ 44.5 µM) in [2] (H37Rv ATTC 27294, 168 h); 1.9 µg/mL (≈ 5.29 µM) in the series with Mycolicibacterium aurum [10] (ATCC 23366, 96 h); 2 µg/mL (≈ 5.57 µM) in series [3]. The GI50 at 48 h in [7] is 0.1 µg/mL (≈ 0.278 µM); in series [8] it was 18 µg/mL (≈ 50.1 µM). In addition, the selectivity ratio in series [9] came to 1.1; in series [12], 0.006.

On to `Cc1cc(CNOCc2ccccc2)c(C)n1-c1ccc(F)cc1`, for which the Activity in the series on Mycolicibacterium aurum [4] was determined as 4 RFU. In addition, the minimal inhibitory concentration (MIC) in series [5] is greater than 64 µg/mL; in [2] (H37Rv ATTC 27294, 168 h) it was greater than 125 µg/mL; in series [3], greater than 64 µg/mL. For the same molecule, the “growth inhibition (GI)” value with Mycolicibacterium aurum [6] is “inactive”. For the same molecule, the results for the GI50 at 48 h in [7] and in series [8] were 123 µg/mL (≈ 379 µM) and 292 µg/mL (≈ 900 µM), respectively. The selectivity ratio in [9] was less than 2.3; in [12], less than 1. Moreover, the MIC result with Mycolicibacterium aurum [10] was “inactive”.

As to `NNC(=O)c1ccncc1` [ISONIAZID], the “growth inhibition (GI)” value in series [1] was “inactive”. Moreover, in series [2] (H37Rv ATTC 27294, 168 h), the MIC turned out to be 0.24 µg/mL (≈ 1.75 µM). The GI50 result in series [8] was “Not Active”. In [3], the MIC entry was “inactive”.

One may read the MIC as the lowest concentration found to suppress growth. The term GI50 denotes the concentration that inhibits growth by half.
